This is an account of results in ChEMBL document CHEMBL3632544, “Acyl dihydropyrazolo[1,5-a]pyrimidinones as metabotropic glutamate receptor 5 positive allosteric modulators” (Bioorg Med Chem Lett, 2015).

pEC50: −log10 of the molar value. Where only a bound is given, the exact number is not on record here.

The target of series [1] is T1, Metabotropic glutamate receptor 5 (Homo sapiens, UniProt P41594). As to the kind of experiment: Positive allosteric modulation of human mGlu5 expressed in HEK293 cells assessed as calcium mobilization. Type of series: functional, cell-based. The conditions noted are these: for pEC50: read-out: EC50. Summed up:
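Calcium mobilization read-out in HEK293 cells stably expressing human mGlu5; PAM EC50 and efficacy as % of maximal glutamate response. Mean±SEM of three or more independent determinations, each in triplicate.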
Background: Calcium flux is commonly read through the fluorescence of an indicator in the cells.
Target sequence in this assay (P41594 whole entry): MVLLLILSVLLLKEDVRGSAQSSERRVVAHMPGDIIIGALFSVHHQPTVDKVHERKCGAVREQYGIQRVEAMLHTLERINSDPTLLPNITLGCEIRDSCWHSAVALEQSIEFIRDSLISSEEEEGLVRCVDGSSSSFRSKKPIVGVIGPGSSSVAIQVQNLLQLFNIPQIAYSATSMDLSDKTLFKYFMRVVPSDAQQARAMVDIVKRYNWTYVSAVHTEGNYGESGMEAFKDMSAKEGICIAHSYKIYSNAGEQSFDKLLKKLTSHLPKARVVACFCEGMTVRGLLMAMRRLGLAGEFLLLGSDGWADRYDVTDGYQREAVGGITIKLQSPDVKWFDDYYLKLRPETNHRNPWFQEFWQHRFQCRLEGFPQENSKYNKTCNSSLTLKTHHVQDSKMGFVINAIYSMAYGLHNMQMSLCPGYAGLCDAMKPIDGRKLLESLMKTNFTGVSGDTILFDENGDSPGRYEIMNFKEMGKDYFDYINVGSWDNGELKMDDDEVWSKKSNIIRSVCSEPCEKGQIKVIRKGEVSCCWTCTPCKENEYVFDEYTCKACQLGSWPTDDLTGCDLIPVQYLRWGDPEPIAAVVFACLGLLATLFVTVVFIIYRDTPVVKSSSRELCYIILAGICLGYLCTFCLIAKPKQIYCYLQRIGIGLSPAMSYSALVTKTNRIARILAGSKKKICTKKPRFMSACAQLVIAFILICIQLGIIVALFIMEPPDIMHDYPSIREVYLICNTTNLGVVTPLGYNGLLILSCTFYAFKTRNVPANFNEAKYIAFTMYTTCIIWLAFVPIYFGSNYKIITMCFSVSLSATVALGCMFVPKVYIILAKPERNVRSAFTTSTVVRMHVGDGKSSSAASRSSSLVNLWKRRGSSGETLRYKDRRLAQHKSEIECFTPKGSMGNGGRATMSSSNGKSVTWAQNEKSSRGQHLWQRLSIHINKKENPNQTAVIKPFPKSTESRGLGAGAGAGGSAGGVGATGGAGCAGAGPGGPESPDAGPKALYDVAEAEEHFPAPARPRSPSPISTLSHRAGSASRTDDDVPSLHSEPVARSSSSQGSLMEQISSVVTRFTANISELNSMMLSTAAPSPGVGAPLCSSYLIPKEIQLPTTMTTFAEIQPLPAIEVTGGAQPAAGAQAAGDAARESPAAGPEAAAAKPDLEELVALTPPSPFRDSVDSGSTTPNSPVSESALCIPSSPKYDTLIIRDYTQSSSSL

The target in series [2] is T1, Metabotropic glutamate receptor 5. The series can be described thus: Positive allosteric modulation of human mGlu5 expressed in HEK293 cells assessed as calcium mobilization relative to glutamate. It counts as functional, cell-based. Summed up: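 Calcium mobilization in HEK293 cells expressing human mGlu5, reported as EC50 and % Glu Max. Mean±SEM of three or more independent determinations, each run in triplicate.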
Target sequence in this assay (P41594 21-1212 limits assumed): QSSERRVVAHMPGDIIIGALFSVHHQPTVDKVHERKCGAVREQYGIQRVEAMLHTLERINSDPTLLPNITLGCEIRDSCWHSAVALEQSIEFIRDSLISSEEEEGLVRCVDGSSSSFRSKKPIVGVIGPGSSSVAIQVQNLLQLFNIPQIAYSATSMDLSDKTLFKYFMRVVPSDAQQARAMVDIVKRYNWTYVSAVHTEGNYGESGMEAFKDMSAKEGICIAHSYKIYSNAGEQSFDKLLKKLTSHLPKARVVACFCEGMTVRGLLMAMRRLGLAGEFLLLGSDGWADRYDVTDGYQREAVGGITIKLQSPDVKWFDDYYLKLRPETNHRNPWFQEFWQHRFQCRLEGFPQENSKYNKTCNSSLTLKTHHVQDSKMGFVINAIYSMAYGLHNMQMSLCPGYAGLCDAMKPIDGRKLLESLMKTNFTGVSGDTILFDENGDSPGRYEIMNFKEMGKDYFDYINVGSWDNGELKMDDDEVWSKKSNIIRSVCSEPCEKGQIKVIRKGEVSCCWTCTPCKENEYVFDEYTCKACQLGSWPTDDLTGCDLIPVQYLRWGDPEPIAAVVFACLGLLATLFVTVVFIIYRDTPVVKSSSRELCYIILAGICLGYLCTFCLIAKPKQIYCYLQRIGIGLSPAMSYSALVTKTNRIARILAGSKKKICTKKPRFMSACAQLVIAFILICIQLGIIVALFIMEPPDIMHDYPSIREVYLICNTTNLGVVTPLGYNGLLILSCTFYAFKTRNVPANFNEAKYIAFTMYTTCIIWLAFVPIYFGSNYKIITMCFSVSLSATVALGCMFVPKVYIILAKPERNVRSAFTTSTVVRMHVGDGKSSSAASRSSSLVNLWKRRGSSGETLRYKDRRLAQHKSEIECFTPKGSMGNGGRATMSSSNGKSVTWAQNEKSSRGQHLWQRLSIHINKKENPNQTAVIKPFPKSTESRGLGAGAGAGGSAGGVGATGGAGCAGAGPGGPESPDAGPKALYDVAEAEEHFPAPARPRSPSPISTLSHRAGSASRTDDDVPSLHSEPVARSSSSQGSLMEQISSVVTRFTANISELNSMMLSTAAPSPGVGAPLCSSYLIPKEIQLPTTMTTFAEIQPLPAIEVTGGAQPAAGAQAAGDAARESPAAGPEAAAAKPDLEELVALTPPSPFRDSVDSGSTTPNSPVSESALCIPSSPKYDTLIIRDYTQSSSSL

Series [3] relates to Plasma. The series can be described thus: Fraction unbound in human plasma. Type of series: ADME, cell-free. Summed up: (§1)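 Plasma protein binding measured in human and rat plasma; readout is fraction unbound.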
In series [4] the test system is Plasma. The series can be described thus: Fraction unbound in rat plasma. It counts as ADME, cell-free. Summed up: as §1
The subject of series [5] is Plasma. As to the kind of experiment: Stability in rat plasma after 4 hrs. Type of series: ADME, cell-free. Summed up: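 Compound incubated in rat plasma at 37 °C for 4 h; stability assessed.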
Series [6] in a line: Stability in simulated gastric fluid for 1 hr. The conditions noted are these: simulated gi fluid. Type of series: physicochemical. In a few lines: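 Incubation in simulated gastric fluid at 37 °C for 1 h; decomposition of the external amide assessed.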
Series [7] in a line: Stability in beta cyclodextrin at pH 6 upto 5 days. Type of series: physicochemical. The conditions noted are these: buffer, pH 6, 120 h. Summed up: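 Stability of the compound formulated at 4 mg/mL in 20% β-cyclodextrin vehicle, pH 6, monitored for up to five days; percent decomposition of the amide determined.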
Series [8] is described as follows: Plasma clearance in Sprague-Dawley rat at 0.2 mg/kg, iv. It counts as ADME, organism-based.

With `CCC(=O)N1CCCn2nc(COc3ccccc3)cc21`, in series [1], the pEC50 (as a rule, the EC50 on a negative log10 scale, so that one unit is a factor of ten) was 6.48. The %max in series [2] amounted to 48%.

Take `CC(=O)N1CCCn2nc(COc3cc(F)cc(C#N)c3)cc21`: the negative logarithm of the EC50 (pEC50) in series [1] is below 5.00. Besides, the %max in series [2] turned out to be 39%.

As to `CC(=O)N1CCCn2nc(CN(C)c3ccccc3)cc21`, the pEC50 in series [1] was 6.15. In addition, the %max in series [2] was 74%. Also, the results for the Fu in the series on Plasma [3] and in the series with Plasma [4] were 0.46 and 0.35, respectively.

As to `O=C(c1ccccc1)N1CCCn2nc(COc3ccccc3)cc21`, the pEC50 in series [1] was 6.21. Besides, the %max in series [2] amounted to 63%.

Consider `CC(=O)N1c2cc(COc3ccccc3)nn2CCC1c1ccccc1` (stereo not drawn), for which, in series [1], the negative logarithm of the EC50 (pEC50) is 5.27. For the same compound, the %max in series [2] amounted to 38%.

For the compound `CC(=O)N1c2cc(COc3ccccc3)nn2CCC1C` (stereo not drawn), the negative-log EC50 (pEC50) in series [1] was 6.10. Besides, the %max in series [2] was 67%.

On to `CC(=O)N1CCCn2nc(COc3ccccc3)c(F)c21`, for which the pEC50 in series [1] was 5.49.

For the compound `CC(=O)N1CCCn2nc(CN3CCc4ccccc43)cc21`, the EC50 entry was “Not Active” in series [1] (hek293) and above 31600 nM in series [1] (read-out: pEC50 (converted)). The %max in series [2] is below 15%.

As for `O=C(c1ccncc1)N1CCCn2nc(COc3ccccc3)cc21`, in series [1], the pEC50 is below 5.00. The %max in series [2] was determined as 51%.

As for `CC(=O)N1CCCn2nc(COc3ccccc3)nc21`, the negative logarithm of the EC50 (pEC50) in series [1] was 5.47.

As to `CC(=O)N1CCCc2nc(COc3ccccc3)cn21`, the negative logarithm of the EC50 (pEC50) in series [1] was 6.11. The Stability entry with Plasma [5] is given as “Unstable”.

As to `O=C(c1nccs1)N1CCCn2nc(COc3ccccc3)cc21`, the pEC50 in series [1] is 6.59. Also, in series [2], the %max amounted to 24%.

Regarding `CC(=O)N1CCCn2nc(COc3cc(F)cc(F)c3)cc21`, the pEC50 in series [1] is 5.90. Moreover, the %max in series [2] came out at 63%.

`CC(C)(C)C(=O)N1CCCn2nc(COc3ccccc3)cc21`: the pEC50 in series [1] is 6.05. In series [2], the %max turned out to be 64%.

Turning to `O=C(C1CCCC1)N1CCCn2nc(COc3ccccc3)cc21`, the negative-log EC50 (pEC50) in series [1] was 5.76. The %max in series [2] was determined as 41%.

Take `O=C(c1ccccc1F)N1CCCn2nc(COc3ccccc3)cc21`: the negative-log EC50 (pEC50) in series [1] is 5.95. In series [2], the %max was 62%.

As to `CC(=O)N1CCCn2nc(CN(C)C3C4CC3C4)cc21` (stereo not drawn), the EC50 result in series [1] (hek293) is “Not Active”; in series [1] (read-out: pEC50 (converted)), above 31600 nM. For the same compound, in series [2], the %max was below 15%.

On to `O=C(c1cccc(F)c1)N1CCCn2nc(COc3ccccc3)cc21`, for which, in series [1], the negative-log EC50 (pEC50) was 6.23. The %max in series [2] amounted to 61%.

Take `O=C(c1ccccn1)N1CCCn2nc(COc3ccccc3)cc21`: the pEC50 in series [1] is below 5.00. The %max in series [2] was found to be 44%.

Take `O=C(c1ccc(Cl)cc1)N1CCCn2nc(COc3ccccc3)cc21`: the pEC50 in series [1] was 6.41. Moreover, the %max in series [2] is 68%.

Consider `CC(=O)N1CCCn2nc(COc3ccccc3F)cc21`, for which the Stability entry (in series [6]; in series [7]; in the series with Plasma [5]) was “Stable” in each case. The negative logarithm of the EC50 (pEC50) in series [1] was 5.63. Further, the clearance (in general, the rate of elimination divided by the concentration) in series [8] was 103 mL/min/kg. Further, in series [2], the %max was found to be 60%. Moreover, the Fu is given as 0.17 with Plasma [3] and 0.24 in the series with Plasma [4].

As to `CC(=O)N1CCCn2nc(COc3ccc(F)cc3)cc21`, the pEC50 in series [1] was below 5.00. In addition, in series [2], the %max was 56%.

In the case of `CC(=O)N1CCCn2nc(C[S+]([O-])c3ccccc3)cc21` (stereo not drawn), the figures for the EC50 result in series [1] (hek293) and in series [1] (read-out: pEC50 (converted)) were “Not Active” and above 31600 nM, respectively. Moreover, the %max in series [2] was below 15%.

Regarding `CC(=O)N1CCCn2nc(COc3cccc(F)c3)cc21`, the negative logarithm of the EC50 (pEC50) in series [1] is 6.58. In series [1] (read-out: pEC50 (converted)), the EC50 was 240 nM. The %max in series [2] amounted to 58%.

In the case of `O=C(c1ccc(F)cc1)N1CCCn2nc(COc3ccccc3)cc21`, the pEC50 in series [1] is 6.22. Besides, the %max in series [2] worked out at 63%.

On to `CC(=O)N1CCCn2nc(CSc3ccccc3)cc21`, for which, in series [1], the pEC50 is 5.41. Besides, the %max in series [2] was 39%.

Consider `CC(=O)N1CCCn2nc(CNc3ccccc3)cc21`, for which, in series [1], the pEC50 was below 5.00. In addition, the %max in series [2] turned out to be 20%.

Turning to `CC(=O)N1CCCn2nc(COc3ccncc3)cc21`, the EC50 entry was “Not Active” in series [1] (hek293) and above 31600 nM in series [1] (read-out: pEC50 (converted)). The %max in series [2] is below 15%.

`O=C(c1ccno1)N1CCCn2nc(COc3ccccc3)cc21`: the pEC50 in series [1] was 5.56. In addition, the %max in series [2] is 22%.

On to `CC(=O)N1CCCn2nc(CN3CCCc4ccccc43)cc21`, for which, in series [1], the negative logarithm of the EC50 (pEC50) was below 5.00. Also, the %max in series [2] is 48%.

Turning to `CC(=O)N1CCCc2nc(COc3ccccc3)sc21`, in series [1], the pEC50 was 6.05.

For the compound `O=C(C1CC1)N1CCCn2nc(COc3ccccc3)cc21`, the pEC50 in series [1] is 6.25. The EC50 in series [1] (read-out: pEC50 (converted)) was 525 nM. The %max in series [2] was determined as 61%.

For the compound `CC(=O)N1CCCn2nc(COc3cccnc3)cc21`, the EC50 entry is “Not Active” in series [1] (hek293) and above 31600 nM in series [1] (read-out: pEC50 (converted)). The %max in series [2] is below 15%.

With `CC(C)C(=O)N1CCCn2nc(COc3ccccc3)cc21`, in series [1], the pEC50 was 5.77. The %max in series [2] was found to be 59%.

As to `O=C(Cc1ccccc1)N1CCCn2nc(COc3ccccc3)cc21`, the pEC50 in series [1] was 6.42. Moreover, the EC50 in series [1] (read-out: pEC50 (converted)) was 372 nM. For the same compound, the %max in series [2] is 72%.

As for `CC(=O)N1CCCc2nc(COc3ccccc3)oc21`, the pEC50 in series [1] is 5.87. The Stability result in the series with Plasma [5] is “Unstable”.

On to `CC(=O)N1CCCn2nc(CN3CCOc4ccccc43)cc21`, for which the pEC50 in series [1] is 6.14. Besides, in series [2], the %max was found to be 67%. In addition, the Fu in the series on Plasma [3] turned out to be 0.35; with Plasma [4], 0.43.

For `CC(=O)N1CCCn2nc(CS(=O)(=O)c3ccccc3)cc21`, the EC50 result was “Not Active” in series [1] (hek293) and above 31600 nM in series [1] (read-out: pEC50 (converted)). Further, the %max in series [2] was below 15%.

Take `O=C(c1ccco1)N1CCCn2nc(COc3ccccc3)cc21`: the EC50 result in series [1] (hek293) is “Not Active”; in series [1] (read-out: pEC50 (converted)), above 31600 nM. Also, the %max in series [2] is below 15%.

For `CC(=O)N1CCCn2cc(COc3ccccc3)nc21`, in series [1] (hek293), the EC50 result was “Not Active”.

For `O=C(C1CCC1)N1CCCn2nc(COc3ccccc3)cc21`, the pEC50 in series [1] was 5.91. Besides, the %max in series [2] is 41%.
